Source: PubChem (several laboratories)
core dimer inh = blocks dimerization of HCV core protein | TR-FRET GST/Flag-core106 dimerization, 1536-well | hit rate 0.33% among 300,000 | inhibition, % at 5 µM;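 active means inhibition above the mean of all tested compounds plus 3 SD, set per screening campaign, cut at about 45% in these data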
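Material: GST/Flag-tagged HCV core106 proteins. Incubation: 4 h, 22.5 °C incubation. Read-out basis: inhibition (%) from 671 over 617 nm ratio. Measured by: TR-FRET, excitation 340 nm, emission 617 and 671 nm.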
ALR H2O2 inh = blocks human ALR sulfhydryl oxidase activity | P55789 | purified ALR, DTT oxidation, H2O2 HRP-luminol luminescence | inhibition, % (concentration not given with the values) | hit rate 3.8% among 290,000 | AID 485317;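 active means mean replicate inhibition above about 79%, with every replicate also reaching it, limit read from the data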
Target sequence (P55789 whole entry, looked up): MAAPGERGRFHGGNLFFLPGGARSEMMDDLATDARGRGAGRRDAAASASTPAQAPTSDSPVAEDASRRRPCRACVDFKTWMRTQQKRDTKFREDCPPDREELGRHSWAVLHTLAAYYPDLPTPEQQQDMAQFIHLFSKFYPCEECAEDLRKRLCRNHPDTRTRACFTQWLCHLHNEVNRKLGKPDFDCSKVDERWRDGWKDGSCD
HCV NS3 hel inh = inhibitors of Hepatitis C virus NS3 helicase; NS3 helicase DNA unwinding, Cy5 molecular beacon fluorescence; inhibition, % at 10.9 µM; hit rate 0.56% among 290,000; AID 1800;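 active means inhibition above the mean of all tested compounds plus 3 SD, set per campaign, cut at about 35% in these data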
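Material: hepatitis C virus NS3 helicase domain fragment enzyme; measured by: Cy5 fluorescence, 0 and 60 min reads; control set: DMSO and thioflavine S; incubation: 60 min unwinding reaction at 25 °C after ATP addition; read-out basis: % inhibition from 60/0 min fluorescence ratio, DMSO 0%, thioflavine S 100%; repeats: singlicate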
PfM18AAP inh = PfM18AAP enzyme inhibition; recombinant PfM18AAP, H-Glu-NHMec fluorogenic cleavage; inhibition, % at 7.35 µM; hit rate 1.2% among 290,000;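 active means inhibition above the campaign mean inhibition over all tested compounds plus 3 SD, cut at about 28% in these data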
ZTA counter = blocks Epstein-Barr virus ZTA, an EBNA-1 counter-screen. P03206. ZTA-DNA binding, fluorescence polarization. inhibition, % at 11 µM. hit rate 0.15% among 320,000. AID 2234; in the data active means inhibition above about 33%
Target sequence (P03206 whole entry, looked up): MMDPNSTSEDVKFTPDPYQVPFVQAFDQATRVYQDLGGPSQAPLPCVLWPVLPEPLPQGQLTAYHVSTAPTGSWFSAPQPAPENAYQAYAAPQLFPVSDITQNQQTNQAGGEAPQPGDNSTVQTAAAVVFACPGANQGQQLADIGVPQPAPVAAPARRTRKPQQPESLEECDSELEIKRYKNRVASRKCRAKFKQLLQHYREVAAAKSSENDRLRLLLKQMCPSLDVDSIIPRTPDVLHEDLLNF
EBNA-1 inh = blocks EBNA-1 binding to DNA; EBNA-1 DNA binding, fluorescence polarization; inhibition, % at 14.8 µM; hit rate 0.34% among 300,000; in the data active means inhibition above about 28%
A number is an active result. Compounds with a hit are over-represented: about 5.2% of the library has one in this group of screens.

How did COc1cc(/C=N/NC(=O)C2COc3ccccc3O2)ccc1O (stereo not given) do in these assays?
core dimer inh: inactive; ALR H2O2 inh: 99; HCV NS3 hel inh: inactive; PfM18AAP inh: inactive; ZTA counter: inactive; EBNA-1 inh: inactive

Results for CCCCC(c1nnnn1CC1CCCO1)N1CCN(Cc2ccccc2)CC1 (stereo not given) ?
core dimer inh: inactive; ALR H2O2 inh: inactive; HCV NS3 hel inh: inactive; PfM18AAP inh: inactive; ZTA counter: inactive; EBNA-1 inh: inactive

How did Cc1cc(NC(=O)Nc2ccc(Cl)cc2)n(C)n1 do in these assays?
core dimer inh: inactive; ALR H2O2 inh: inactive; HCV NS3 hel inh: inactive; PfM18AAP inh: inactive; ZTA counter: inactive; EBNA-1 inh: inactive

What do the screens show for `CC(C)Cn1c(-c2cccc(S(=O)(=O)N3CCOCC3)c2)n[nH]c1=S`?
ALR H2O2 inh: 86

How did Oc1ccc(N2CCN(C(c3cccs3)c3nnnn3CCc3ccccc3)CC2)cc1 (stereo not given) do in these assays?
core dimer inh: inactive; ALR H2O2 inh: 95.8; HCV NS3 hel inh: inactive; PfM18AAP inh: inactive; ZTA counter: inactive; EBNA-1 inh: inactive

What do the screens show for `COc1cc(/C=C2/C(=O)NN(c3cccc(C)c3)C2=O)cc([N+](=O)[O-])c1O`?
core dimer inh: inactive; HCV NS3 hel inh: inactive; PfM18AAP inh: inactive; ZTA counter: inactive; EBNA-1 inh: inactive

Results for CC(C)NC(=S)N/N=C/c1ccc(N2CCOCC2)cc1 ?
core dimer inh: inactive; ALR H2O2 inh: 99; HCV NS3 hel inh: inactive; PfM18AAP inh: inactive; ZTA counter: inactive; EBNA-1 inh: inactive

What do the screens show for `N#C/C(=C\c1ccc(C#N)cc1)C(=O)c1ccccc1`?
ALR H2O2 inh: 93; HCV NS3 hel inh: inactive; PfM18AAP inh: inactive

Results for CC1=NN(Cc2ccccc2)C(=O)C1C(c1ccc(Cl)cc1)C(C#N)C#N (stereo not given) ?
core dimer inh: inactive; ALR H2O2 inh: inactive; HCV NS3 hel inh: inactive; PfM18AAP inh: inactive; ZTA counter: inactive; EBNA-1 inh: inactive

Results for Cc1cc(N(C)C)ccc1N=Nc1ccc2ncccc2c1 ?
core dimer inh: inactive; ALR H2O2 inh: 94; HCV NS3 hel inh: inactive; PfM18AAP inh: inactive; ZTA counter: inactive; EBNA-1 inh: inactive

What do the screens show for `Cc1cc(C(=O)Nc2ccc(S(=O)(=O)Nc3onc(C)c3C)cc2)c(C)o1`?
core dimer inh: inactive; ALR H2O2 inh: 84; HCV NS3 hel inh: inactive; PfM18AAP inh: inactive; ZTA counter: inactive; EBNA-1 inh: inactive

How did O=C(NNC(=S)NC1CCCCC1)c1ccccc1O do in these assays?
core dimer inh: inactive; ALR H2O2 inh: 97; HCV NS3 hel inh: inactive; PfM18AAP inh: inactive; ZTA counter: inactive; EBNA-1 inh: inactive

What do the screens show for `c1ccc(N/N=C2\CCCc3ccccc32)nc1`?
core dimer inh: inactive; ALR H2O2 inh: inactive; HCV NS3 hel inh: inactive; PfM18AAP inh: inactive; ZTA counter: inactive; EBNA-1 inh: inactive

Results for S=C(NCC1CCCO1)Nc1ccc(Nc2ccccc2)cc1 (stereo not given) ?
core dimer inh: inactive; ALR H2O2 inh: 99; HCV NS3 hel inh: inactive; PfM18AAP inh: inactive; ZTA counter: inactive; EBNA-1 inh: inactive

Results for CCOC(=O)N1CCN(C(=O)Cn2nc(C)n3nc(-c4ccccc4)cc3c2=O)CC1 ?
core dimer inh: inactive; ALR H2O2 inh: inactive; HCV NS3 hel inh: inactive; PfM18AAP inh: inactive; ZTA counter: inactive; EBNA-1 inh: inactive

Results for COc1ccc(N2C(=O)CC(SCc3ccc(Cl)cc3)C2=O)cc1 (stereo not given) ?
core dimer inh: inactive; HCV NS3 hel inh: inactive; PfM18AAP inh: inactive; ZTA counter: inactive; EBNA-1 inh: inactive

How did N#CC1=C(N)Oc2n[nH]c(-c3cccs3)c2C1c1ccco1 (stereo not given) do in these assays?
core dimer inh: inactive; ALR H2O2 inh: 75; HCV NS3 hel inh: inactive; PfM18AAP inh: inactive; ZTA counter: inactive; EBNA-1 inh: inactive

Results for COc1ccc(-c2nnc(SCc3ccc(C(=O)O)cc3)n2C)cc1OC ?
core dimer inh: inactive; ALR H2O2 inh: inactive; HCV NS3 hel inh: inactive; PfM18AAP inh: inactive; ZTA counter: inactive; EBNA-1 inh: inactive

Results for COc1ccccc1-n1c(=O)c(C#N)c(-c2ccc([N+](=O)[O-])cc2)c2cc(C(=O)c3cc(F)ccc3O)cnc21 ?
core dimer inh: 49; ALR H2O2 inh: inactive; HCV NS3 hel inh: inactive; PfM18AAP inh: inactive; ZTA counter: inactive; EBNA-1 inh: inactive

What do the screens show for `O=C(c1ccc(F)cc1)c1cnc(Nc2ccccc2)s1`?
core dimer inh: inactive; ALR H2O2 inh: inactive; HCV NS3 hel inh: inactive; PfM18AAP inh: inactive; ZTA counter: inactive; EBNA-1 inh: inactive

How did COc1ccc(N2CCN(C(CNC(=O)C(C)C)c3ccc4c(c3)OCO4)CC2)cc1 (stereo not given) do in these assays?
core dimer inh: inactive; ALR H2O2 inh: 86; HCV NS3 hel inh: inactive; PfM18AAP inh: inactive; ZTA counter: inactive; EBNA-1 inh: inactive

How did CC(C(=O)Nc1sccc1C(N)=O)N1C(=O)C2CC=CCC2C1=O (stereo not given) do in these assays?
core dimer inh: inactive; ALR H2O2 inh: 97; HCV NS3 hel inh: inactive; PfM18AAP inh: inactive; ZTA counter: inactive; EBNA-1 inh: inactive

How did Cc1cccc(C)c1NC(=O)CNC(=O)c1ccccc1OCc1ccccc1 do in these assays?
core dimer inh: inactive; ALR H2O2 inh: inactive; ZTA counter: inactive; EBNA-1 inh: inactive

Results for Nc1nc(-c2c[nH]c3ccccc23)cs1 ?
core dimer inh: inactive; ALR H2O2 inh: 87; HCV NS3 hel inh: inactive; PfM18AAP inh: inactive; ZTA counter: inactive; EBNA-1 inh: inactive

What do the screens show for `CC1CN(C(=O)Nc2ccc3snnc3c2)c2ccccc21` (stereo not given)?
core dimer inh: inactive; ALR H2O2 inh: 94; HCV NS3 hel inh: inactive; PfM18AAP inh: inactive; ZTA counter: inactive; EBNA-1 inh: inactive

How did COc1cc(NC(=O)c2ccc(OC)c([N+](=O)[O-])c2)ccc1NC(=O)c1ccco1 do in these assays?
core dimer inh: inactive; ALR H2O2 inh: inactive; HCV NS3 hel inh: inactive; PfM18AAP inh: inactive; ZTA counter: inactive; EBNA-1 inh: inactive

Results for CSc1ccc(/C=N/Nc2nc(C)cc(C)n2)cc1 ?
core dimer inh: inactive; ALR H2O2 inh: inactive; HCV NS3 hel inh: inactive; PfM18AAP inh: inactive; ZTA counter: inactive; EBNA-1 inh: inactive

What do the screens show for `CCOCCc1nnc(NC(=O)C2CC(=O)N(c3ccc(OCC)cc3)C2)s1` (stereo not given)?
core dimer inh: inactive; ALR H2O2 inh: inactive; HCV NS3 hel inh: inactive; PfM18AAP inh: inactive; ZTA counter: inactive; EBNA-1 inh: inactive

What do the screens show for `O=C(CSc1ccccc1C(=O)O)c1ccc(Cl)cc1`?
core dimer inh: inactive; ALR H2O2 inh: inactive; HCV NS3 hel inh: inactive; PfM18AAP inh: inactive; ZTA counter: inactive; EBNA-1 inh: inactive

How did Cc1ccc(NC(=O)c2ccccc2OCc2ccc([N+](=O)[O-])cc2)nc1 do in these assays?
core dimer inh: inactive; ALR H2O2 inh: inactive; HCV NS3 hel inh: inactive; PfM18AAP inh: inactive; ZTA counter: inactive; EBNA-1 inh: inactive
